# Tests used:
# [1] = Clearance in rat at 1.5 mg/kg, iv; type: ADME, organism-based; design: dose 1.5 mg/kg, route intravenous; conditions: in vivo
# [2] = system: Liver microsome; assay: Clearance in Sprague-Dawley rat liver microsomes assessed per mg protein
# [3] = Half life in rat at 1.5 mg/kg, iv; type: ADME, organism-based; design: dose 1.5 mg/kg, route intravenous; conditions: in vivo
# [4] = AUC in rat at 1.5 mg/kg, iv; type: ADME, organism-based; design: dose 1.5 mg/kg, route intravenous; conditions: plasma
# [5] = Permeability of the compound at pH 7.4 by PAMPA; type: ADME; conditions: read-out: permeability
# [6] = Permeability of the compound at pH 5 by PAMPA; type: ADME; conditions: read-out: permeability
# [7] = system: Liver microsome; assay: Clearance in human liver microsomes assessed per mg protein
# [8] = Volume of distribution at steady state in rat at 1.5 mg/kg, iv; type: ADME, organism-based; design: dose 1.5 mg/kg, route intravenous; conditions: in vivo, read-out: Vdss
# [9] = Clearance in rat at 1 mg/kg, iv; type: ADME, organism-based; design: dose 1 mg/kg, route intravenous; conditions: in vivo
# [10] = Volume of distribution at steady state in rat at 1 mg/kg, iv; type: ADME, organism-based; design: dose 1 mg/kg, route intravenous; conditions: in vivo, read-out: Vdss
# [11] = AUC in rat at 1 mg/kg, iv; type: ADME, organism-based; design: dose 1 mg/kg, route intravenous; conditions: plasma
# [12] = Half life in rat at 1 mg/kg, iv; type: ADME, organism-based; design: dose 1 mg/kg, route intravenous; conditions: in vivo
# [13] = Drug metabolism in rat serum assessed as compound remaining at 1 uM after 30 mins by HPLC/MS/MS analysis relative to control; type: ADME, cell-free; conditions: read-out: Stability
# Summary of the method: (§1)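 Test compound at 1 µM final, incubated 30 min at 37 °C in serum, or in S9 mix (50 mM potassium phosphate pH 7.4, 3 mM NADPH, 1 mg protein/mL pooled male SD rat or human liver S9). Preincubated 5 min at 37 °C, compound added in acetonitrile–water (1:1), stopped with ice-cold acetonitrile, centrifuged, filtered, parent and carboxylate hydrolysate quantified by HPLC-MS/MS.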
# [14] = Drug metabolism in human liver S9 fraction assessed as 2-(3-aminopiperidin-1-yl)-3-(2-chlorobenzyl)-5-methyl-4-oxo-4,5-dihydro-3H-imidazo[4,5-c]quinoline-8-carboxylic acid formation at 1 uM after 30 mins by HPLC/MS/MS analysis relative to control; type: ADME, subcellular; conditions: s9, 0.5 h; summary of the method: as §1
# [15] = system: Serum; assay: Drug metabolism in human serum assessed as 2-(3-aminopiperidin-1-yl)-3-(2-chlorobenzyl)-5-methyl-4-oxo-4,5-dihydro-3H-imidazo[4,5-c]quinoline-8-carboxylic acid formation at 1 uM after 30 mins by HPLC/MS/MS analysis relative to control; type: ADME, cell-free; conditions: 0.5 h; summary of the method: as §1
# [16] = Drug metabolism in human serum assessed as compound remaining at 1 uM after 30 mins by HPLC/MS/MS analysis relative to control; type: ADME, cell-free; conditions: read-out: Stability; summary of the method: as §1
# [17] = system: Serum; assay: Drug metabolism in rat serum assessed as 2-(3-aminopiperidin-1-yl)-3-(2-chlorobenzyl)-5-methyl-4-oxo-4,5-dihydro-3H-imidazo[4,5-c]quinoline-8-carboxylic acid formation at 1 uM after 30 mins by HPLC/MS/MS analysis relative to control; type: ADME, cell-free; conditions: 0.5 h; summary of the method: as §1
# [18] = Drug metabolism in Sprague-Dawley rat liver S9 fraction assessed as compound remaining at 1 uM after 30 mins by HPLC/MS/MS analysis relative to control; type: ADME, subcellular; conditions: read-out: Stability; summary of the method: as §1
# [19] = Drug metabolism in Sprague-Dawley rat liver S9 fraction assessed as 2-(3-aminopiperidin-1-yl)-3-(2-chlorobenzyl)-5-methyl-4-oxo-4,5-dihydro-3H-imidazo[4,5-c]quinoline-8-carboxylic acid formation at 1 uM after 30 mins by HPLC/MS/MS analysis relative to control; type: ADME, subcellular; conditions: s9, 0.5 h; summary of the method: as §1
# [20] = Drug metabolism in human liver S9 fraction assessed as compound remaining at 1 uM after 30 mins by HPLC/MS/MS analysis relative to control; type: ADME, subcellular; conditions: read-out: Stability; summary of the method: as §1
# [21] = system: Serum; assay: Drug metabolism in rat serum assessed as 2-(3-aminopiperidin-1-yl)-3-(2-chlorobenzyl)-5-methyl-4-oxo-4,5-dihydro-3H-imidazo[4,5-c]quinoline-7-carboxylic acid formation at 1 uM after 30 mins by HPLC/MS/MS analysis relative to control; type: ADME, cell-free; conditions: 0.5 h; summary of the method: as §1
# [22] = Plasma concentration in rat at 10 mg/kg, po after 6 hrs; type: ADME, organism-based; design: dose 10 mg/kg, route oral
# Summary of the method: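 Rats dosed orally with prodrug; plasma levels of prodrug and carboxylate active metabolite measured over time, limit of quantification 1.0 ng/mL.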
# [23] = Drug metabolism in human liver S9 fraction assessed as metabolite 3 formation at 1 uM after 30 mins by HPLC/MS/MS analysis relative to control; type: ADME, subcellular; conditions: s9, 0.5 h; summary of the method: as §1
# [24] = system: Serum; assay: Drug metabolism in human serum assessed as 2-(3-aminopiperidin-1-yl)-3-(2-chlorobenzyl)-5-methyl-4-oxo-4,5-dihydro-3H-imidazo[4,5-c]quinoline-7-carboxylic acid formation at 1 uM after 30 mins by HPLC/MS/MS analysis relative to control; type: ADME, cell-free; conditions: 0.5 h; summary of the method: as §1
# [25] = Drug metabolism in Sprague-Dawley rat liver S9 fraction assessed as 2-(3-aminopiperidin-1-yl)-3-(2-chlorobenzyl)-5-methyl-4-oxo-4,5-dihydro-3H-imidazo[4,5-c]quinoline-7-carboxylic acid formation at 1 uM after 30 mins by HPLC/MS/MS analysis relative to control; type: ADME, subcellular; conditions: s9, 0.5 h; summary of the method: as §1
# [26] = system: Rattus norvegicus; assay: Oral bioavailability in rat assessed as 2-(3-aminopiperidin-1-yl)-3-(2-chlorobenzyl)-5-methyl-4-oxo-4,5-dihydro-3H-imidazo[4,5-c]quinoline-7-carboxylic acid level at 10 mg/kg; type: ADME, organism-based; conditions: in vivo
# [27] = system: Rattus norvegicus; assay: Oral bioavailability in rat assessed as 2-(3-aminopiperidin-1-yl)-3-(2-chlorobenzyl)-5-methyl-4-oxo-4,5-dihydro-3H-imidazo[4,5-c]quinoline-8-carboxylic acid level at 10 mg/kg; type: ADME, organism-based; conditions: in vivo
# [28] = AUC in rat at 3 mg/kg, iv; type: ADME, organism-based; design: dose 3 mg/kg, route intravenous; conditions: plasma
# [29] = Clearance in rat at 3 mg/kg, iv; type: ADME, organism-based; design: dose 3 mg/kg, route intravenous; conditions: in vivo
# [30] = Volume of distribution at steady state in rat at 3 mg/kg, iv; type: ADME, organism-based; design: route intravenous, dose 3 mg/kg; conditions: in vivo, read-out: Vdss
# [31] = Half life in rat at 3 mg/kg, iv; type: ADME, organism-based; design: dose 3 mg/kg, route intravenous; conditions: in vivo
Structure (SMILES),Papp [5] [×10⁻⁶ cm/s],Papp [6] [×10⁻⁶ cm/s],"remaining at 0.5 h, 1 µM [13] [%]",Drug metabolism [14],Drug metabolism [15],"remaining at 0.5 h, 1 µM [16] [%]",Drug metabolism [17],"remaining at 0.5 h, 1 µM [18] [%]",Drug metabolism [19],"remaining at 0.5 h, 1 µM [20] [%]",also measured
Cn1c(=O)c2c(nc(N3CCC[C@@H](N)C3)n2Cc2ccccc2Cl)c2cc(C(=O)O)ccc21,< 0.1,< 0.1,–,–,–,–,–,–,–,–,clearance [1]: 132 mL/min/kg; CLH [2]: < 10 µL/min/mg; half-life [3]: 1 h; AUC [4]: 188 ng·h/mL; CLH [7]: < 10 µL/min/mg; Vd [8]: 2.9 L/kg
Cn1c(=O)c2c(nc(N3CCC[C@@H](N)C3)n2Cc2cc(F)ccc2Cl)c2ccc(C(=O)O)cc21,–,–,–,–,–,–,–,–,–,–,clearance [9]: 167 mL/min/kg; Vd [10]: 31.5 L/kg; AUC [11]: 99.9 ng·h/mL; half-life [12]: 8.3 h
Cl.Cn1c(=O)c2c(nc(N3CCC[C@@H](N)C3)n2Cc2ccccc2Cl)c2cc(C(=O)OCOC(=O)C(C)(C)C)ccc21,6.3,6.5,0.6,metabolite_detected,metabolite_detected,73,metabolite_detected,< 0.5,metabolite_detected,< 0.5,–
COC(=O)c1ccc2c3nc(N4CCC[C@@H](N)C4)n(Cc4ccccc4Cl)c3c(=O)n(C)c2c1.Cl,41.4,36.2,8.4,–,–,92,–,70,–,> 99,Drug metabolism [21]: metabolite_detected; concentration at 6 h [22]: < 1 ng/mL; Drug metabolism [23]: metabolite_detected; Drug metabolism [24]: metabolite_detected; Drug metabolism [25]: metabolite_detected; F [26]: 90%
COC(=O)c1ccc2c(c1)c1nc(N3CCC[C@@H](N)C3)n(Cc3ccccc3Cl)c1c(=O)n2C.Cl,47.4,34.1,72,metabolite_detected,metabolite_detected,80,metabolite_detected,< 0.5,metabolite_detected,> 99,F [27]: 2.4%
Cl.Cn1c(=O)c2c(nc(N3CCC[C@@H](N)C3)n2Cc2ccccc2Cl)c2cc(C(=O)OCCCN3CCOCC3)ccc21,3.4,< 0.1,76,metabolite_detected,metabolite_detected,7,metabolite_detected,78,metabolite_detected,48,–
Cl.Cn1c(=O)c2c(nc(N3CCC[C@@H](N)C3)n2Cc2ccccc2Cl)c2cc(C(=O)OCCN3CCOCC3)ccc21,7.1,0.9,50,metabolite_detected,metabolite_detected,6.8,metabolite_detected,> 99,metabolite_detected,37,–
CN(C)CCCOC(=O)c1ccc2c(c1)c1nc(N3CCC[C@@H](N)C3)n(Cc3ccccc3Cl)c1c(=O)n2C.Cl,< 0.1,< 0.1,38,metabolite_detected,metabolite_detected,< 0.5,metabolite_detected,> 99,metabolite_detected,> 99,–
CN(C)CCOC(=O)c1ccc2c(c1)c1nc(N3CCC[C@@H](N)C3)n(Cc3ccccc3Cl)c1c(=O)n2C.Cl,0.6,< 0.1,97,metabolite_detected,metabolite_detected,< 0.5,metabolite_detected,> 99,metabolite_detected,> 99,–
Cn1c(=O)c2c(nc(N3CCC[C@@H](N)C3)n2Cc2ccccc2Cl)c2ccc(C(=O)O)cc21,< 0.1,< 0.1,–,–,–,–,–,–,–,–,CLH [2]: < 10 µL/min/mg; AUC [28]: 276 ng·h/mL; clearance [29]: 181 mL/min/kg; Vd [30]: 4.5 L/kg; CLH [7]: < 10 µL/min/mg; half-life [31]: 0.6 h
C[C@@H]1CN(CCOC(=O)c2ccc3c(c2)c2nc(N4CCC[C@@H](N)C4)n(Cc4ccccc4Cl)c2c(=O)n3C)C[C@H](C)O1.Cl,18,10.1,92,–,metabolite_detected,< 0.5,metabolite_detected,30,metabolite_detected,22,–
Cn1c(=O)c2c(nc(N3CCC[C@@H](N)C3)n2Cc2cc(F)ccc2Cl)c2cc(C(=O)O)ccc21,–,–,–,–,–,–,–,–,–,–,CLH [2]: < 10 µL/min/mg; clearance [9]: 222 mL/min/kg; Vd [10]: 7.1 L/kg; AUC [11]: 75.3 ng·h/mL; half-life [12]: 1.3 h; CLH [7]: < 10 µL/min/mg

# Reference: ChEMBL document CHEMBL3400032 (Bioorg Med Chem, 2015)
